Results: ChEMBL document CHEMBL3853326, “Proteolytically Stable Foldamer Mimics of Host-Defense Peptides with Protective Activities in a Murine Model of Bacterial Infection” (J Med Chem, 2016)
In brackets after ≈: the same amount, converted by molar mass. Activity calls are given as the source filed them.

Key:
[1] = system: Bacillus anthracis; assay: Bactericidal activity against encapsulated Bacillus anthracis 9602P assessed as reduction in colony forming units after 30 mins; type: functional; details: 0.5 h
[2] = system: Bacillus anthracis; assay: In vivo bactericidal activity against encapsulated Bacillus anthracis 9602P spores infected in mouse assessed as increase in time of survival at 20 ug/ml, administered intranasally for 15 mins to 48 hrs post infection measured for 15 days post dose; type: functional, organism-based
[3] = system: Bacillus anthracis; assay: In vivo bactericidal activity against encapsulated Bacillus anthracis 9602P spores infected in mouse assessed as increase in time of survival at 20 ug/ml, sc administered for 15 mins to 48 hrs post infection measured for 15 days post dose; type: functional, organism-based
[4] = system: Bacillus anthracis; assay: Bactericidal activity against germinated spore form of Bacillus anthracis 9602P assessed as colony forming units after 30 mins; type: functional; details: 0.5 h
[5] = Drug uptake in BALB/c mouse cortical convoluted tubule epithelial cells at 100 ug, iv after 4 hrs by avidin-peroxidase/HE staining based assay; type: ADME, organism-based, Epithelial cell; details: in vivo
[6] = Drug uptake in BALB/c mouse kidney deep medulla at 100 ug, iv after 4 hrs by avidin-peroxidase/HE staining based assay; type: ADME, organism-based; details: in vivo
[7] = Drug uptake in BALB/c mouse liver at 100 ug, iv after 4 hrs by avidin-peroxidase/HE staining based assay; type: ADME, organism-based; details: in vivo
[8] = Drug uptake in BALB/c mouse kidney deep medulla epithelial cells at 100 ug, iv after 4 hrs by avidin-peroxidase/HE staining based assay; type: ADME, organism-based, Epithelial cell; details: in vivo
[9] = system: Bacillus anthracis; assay: Bactericidal activity against germinating spore form of Bacillus anthracis at 5 ug/ml; type: functional
[10] = Drug uptake in BALB/c mouse kupffer cells at 100 ug, iv after 4 hrs by avidin-peroxidase/HE staining based assay; type: ADME, organism-based; details: in vivo
[11] = Drug uptake in BALB/c mouse kidney cortex at 100 ug, iv after 4 hrs by avidin-peroxidase/HE staining based assay; type: ADME, organism-based; details: in vivo
[12] = Stability assessed as Streptomyces griseus pronase E-mediated compound degradation up to 3 mins by HPLC analysis; type: ADME; details: 0.05 h
[13] = Stability assessed as trypsin (unknown origin)-mediated compound degradation up to 3 mins by HPLC analysis; type: ADME; details: human, 0.05 h
[14] = Stability assessed as chymotrypsin(unknown origin)-mediated compound degradation up to 3 mins by HPLC analysis; type: ADME; details: human, 0.05 h
[15] = Terminal half life in BALB/c mouse at 100ug, iv as bolus administration by liquid scintillation counting; type: ADME, organism-based; details: in vivo
Method in brief: (§1)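 Conscious BALB/c mice got one iv bolus of [3H]-labelled oligourea (0.5 × 10^6 cpm per 100 μg, 5.8 × 10−2 μmol) in PBS. Blood (10–20 μL) was drawn from the retro-orbital sinus at 0.6, 2, 3.5, 5.5, 8.7, 15 and 240 min and counted by liquid scintillation. PK was fitted by a two-compartment iv bolus model; n = 2 mice.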

[16] = Tmax in BALB/c mouse at 100ug, iv as bolus administration by liquid scintillation counting; type: ADME, organism-based; details: in vivo; method in brief: as §1
[17] = Ratio of drug level in liver to muscle in BALB/c mouse at 100 ug/ml, iv after 4 hrs by high resolution beta radiometric imaging analysis; type: ADME, organism-based; details: in vivo
Method in brief: (§2)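 BALB/c mice got 100 μg (5 μCi) tritiated compound iv in PBS. At 4, 30 and 48 h the mice were anaesthetised with halothane and frozen in isopentane/dry ice at −80 °C. Whole-body sagittal cryosections (20 μm, cut at −25 °C) were exposed 40 h on a β-imager. Counts per mm2 were read by image analysis, with a muscle-area detection threshold. Values are mean ± SD of 2–6 determinations.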

[18] = Drug uptake in BALB/c mouse nasopharyngeal duct at 20 ug/ml, administered intranasally at 4 hrs post dose by high resolution beta radiometric imaging analysis; type: ADME; details: in vivo, inhaled_or_intranasal
Method in brief: (§3)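 BALB/c mice got 20 μg (5 μCi) tritiated compound intranasally. At 4, 30 and 48 h they were anaesthetised with halothane and frozen at −80 °C. Whole-body 20 μm sagittal cryosections were exposed 40 h on a high-resolution β-imager. Regional radioactivity was quantified as counts per mm2 per 40 h by image analysis.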

[19] = Selectivity index, ratio of HD100 for sheep RBC to MIC for Staphylococcus aureus ATCC 25923
[20] = Drug uptake in BALB/c mouse liver at 100 ug/ml, iv after 4 to 48 hrs by high resolution beta radiometric imaging analysis; type: ADME, organism-based; details: in vivo; method in brief: as §2
[21] = system: Bacillus anthracis; assay: Bactericidal activity against nonencapsulated Bacillus anthracis 9602PR assessed as reduction in colony forming units after 30 mins; type: functional; details: 0.5 h
[22] = Stability assessed as trypsin (unknown origin)-mediated compound degradation after 24 hrs by HPLC analysis; type: ADME; details: human
[23] = system: Bacillus anthracis; assay: Bactericidal activity against Bacillus anthracis 9602P non-germinated spores assessed as colony forming units at 10 ug/ml incubated for 30 mins followed by heating for 30 mins (reference value: 5.28 +/- 0.02 CFU); type: functional
[24] = Drug uptake in BALB/c mouse kidney at 100ug, iv through bolus administration after 30 hrs by RP-HPLC analysis; type: ADME, organism-based; details: in vivo
Method in brief: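 Kidneys were taken 4 and 30 h after iv tritiated compound and homogenised in 1 N HCl. Homogenates were extracted with methanol/0.1% TFA (4:1), lyophilised 48 h and resuspended in water. Samples ran on C18 RP-HPLC with UV (224, 254 nm) and radioactivity detection. Elution was 10 min isocratic at 20% B, then 20–100% B over 15 min (B: acetonitrile, 0.1% TFA).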

[25] = Cytotoxicity against mouse RAW264.7 cells assessed as reduction in cell viability after 4 hrs by MTT assay; type: toxicity; details: read-out: LC50
Method in brief: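 RAW 264.7 murine macrophages (2 × 10^5 cells per well) were incubated with increasing compound concentrations for 4 h. Viability was read by MTT assay. The dose causing 50% cell lethality was reported as mean ± SEM, n = 3.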

[26] = system: Bacillus anthracis; assay: Time required for 50 % bactericidal activity against encapsulated Bacillus anthracis 9602P at 10 ug/ml; type: functional
[27] = system: Bacillus anthracis; assay: Time required for 50 % bactericidal activity against nonencapsulated Bacillus anthracis 9602PR at 10 ug/ml; type: functional
[28] = system: Bacillus anthracis; assay: Time required for 50 % bactericidal activity against germinating spore form of Bacillus anthracis 9602P at 10 ug/ml; type: functional
[29] = Drug uptake in BALB/c mouse lungs at 20 ug/ml, administered intranasally up to 4 hrs by high resolution beta radiometric imaging analysis; type: ADME, Lung; details: in vivo, inhaled_or_intranasal; method in brief: as §3
[30] = Drug excretion in BALB/c mouse urinary bladder at 100ug, iv as bolus administration after 240 mins by liquid scintillation counting; type: ADME, organism-based; details: in vivo, 4 h; method in brief: as §1
[31] = Selectivity ratio of LC50 for mouse RAW 264.7 cells to ratio of EC50 for germinating spore form of Bacillus anthracis 9602P; type: ADME; details: RAW264.7 cells, read-out: Selectivity Index
[32] = Ratio of drug level in kidney cortex to muscle in BALB/c mouse at 100 ug/ml, iv after 4 hrs by high resolution beta radiometric imaging analysis; type: ADME, organism-based; details: in vivo; method in brief: as §2
[33] = Stability assessed as chymotrypsin(unknown origin)-mediated compound degradation after 24 hrs by HPLC analysis; type: ADME; details: human
[34] = Drug uptake in BALB/c mouse kidney cortex at 100 ug/ml, iv after 4 to 48 hrs by high resolution beta radiometric imaging analysis; type: ADME, organism-based; details: in vivo; method in brief: as §2
[35] = Stability assessed as Streptomyces griseus pronase E-mediated compound degradation after 24 hrs by HPLC analysis; type: ADME
[36] = system: Bacillus anthracis; assay: Time required for 95 % bactericidal activity against encapsulated Bacillus anthracis 9602P at 10 ug/ml; type: functional
[37] = Drug excretion in BALB/c mouse urine at 20 ug/ml, administered intranasally after 6 hrs by high resolution beta radiometric imaging analysis; type: ADME; details: in vivo, inhaled_or_intranasal
[38] = Selectivity index, ratio of HD100 for sheep RBC to MIC for Escherichia coli ATCC 25922
[39] = Primary phase half life in BALB/c mouse at 100ug, iv as bolus administration by liquid scintillation counting; type: ADME, organism-based; details: in vivo; method in brief: as §1
[40] = Plasma protein binding in CD1 mouse at 10 uM after 4 hrs by HPLC/MS/MS analysis; type: ADME, cell-free; details: read-out: PPB
Method in brief: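 Binding was measured by equilibrium dialysis against CD-1 mouse plasma.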

[41] = Drug uptake in BALB/c mouse kidney cortex at 20 ug/ml, administered intranasally after 4 to 48 hrs by high resolution beta radiometric imaging analysis relative to iv dosing; type: ADME, organism-based; details: in vivo, inhaled_or_intranasal; method in brief: as §3
[42] = system: Bacillus anthracis; assay: Time required for 50 % bactericidal activity against encapsulated Bacillus anthracis 9602P at 20 ug/ml; type: functional
[43] = system: Bacillus anthracis; assay: Time required for 50 % bactericidal activity against nonencapsulated Bacillus anthracis 9602PR at 20 ug/ml; type: functional
[44] = system: Bacillus anthracis; assay: Time required for 50 % bactericidal activity against germinating spore form of Bacillus anthracis 9602P at 20 ug/ml; type: functional

For `CC(C)[C@@H](CCC(N)=O)NC(=O)NC[C@H](CCCCN)NC(=O)NC[C@H](Cc1c[nH]c2ccccc12)NC(=O)NC[C@H](CCCCN)NC(=O)NC[C@@H](NC(=O)NC[C@H](Cc1c[nH]c2ccccc12)NC(=O)NC[C@H](CCCCN)NC(=O)NC[C@@H](NC(=O)NCCSCC(=O)NCCNC(=O)CSCCNC(=O)N[C@H](CNC(=O)N[C@@H](CCCCN)CNC(=O)N[C@H](CNC(=O)N[C@H](CNC(=O)N[C@@H](CCCCN)CNC(=O)N[C@H](CNC(=O)N[C@@H](CCCCN)CNC(=O)N[C@H](CCC(N)=O)C(C)C)Cc1c[nH]c2ccccc12)C(C)C)Cc1c[nH]c2ccccc12)C(C)C)C(C)C)C(C)C`, the EC50 [1] was 0.5 µg/mL (≈ 0.169 µM), the Activity [2] was “Active” and the Activity [3] was “Active”. The EC50 [4] was 0.2 µg/mL (≈ 0.0678 µM).

In the case of `CC(C)[C@@H](CNC(=O)N[C@@H](CCCCN)CNC(=O)N[C@H](CNC(=O)N[C@H](CNC(=O)N[C@@H](CCCCN)CNC(=O)N[C@H](CNC(=O)N[C@@H](CCCCN)CNC(=O)N[C@H](CCC(N)=O)C(C)C)Cc1c[nH]c2ccccc12)C(C)C)Cc1c[nH]c2ccccc12)NC(=O)CCCC[C@@H]1SC[C@@H]2NC(=O)N[C@@H]21`, the Drug uptake [5] is reported as “Active”, the Drug uptake [6] is reported as “Active” and the Drug uptake [7] is reported as “Active”. For the same molecule, the Drug uptake [8] was “Active”, the Activity [9] was 64.8% and the Drug uptake [10] was “Active”. The Drug uptake [11] was “Active”.

With Ac-VKWVKWKV-NH2 the Stability [12] was “Unstable”, the Stability [13] was “Unstable” and the Stability [14] was “Unstable”.

With `CC(C)NC(=O)N[C@H](CNC(=O)N[C@@H](CCCCN)CNC(=O)N[C@H](CNC(=O)N[C@H](CNC(=O)N[C@@H](CCCCN)CNC(=O)N[C@H](CNC(=O)N[C@@H](CCCCN)CNC(=O)N[C@H](CCC(N)=O)C(C)C)Cc1c[nH]c2ccccc12)C(C)C)Cc1c[nH]c2ccccc12)C(C)C` the “beta t1/2” value [15] was 1.65 h, the Tmax [16] was “<= 2 min” and the Ratio [17] was 10. The Drug uptake [18] was “Active”, the Selectivity Index [19] was 8 and the Drug uptake [20] was “Active”. For the same molecule, the EC50 [21] was 6 µg/mL (≈ 4.32 µM), the Stability [22] was “Stable” and the EC50 [1] was 3.25 µg/mL (≈ 2.34 µM). For the same molecule, the Activity [23] was 5.26 CFU, the Drug uptake [24] was 89% and the CC50 at 4 h [25] was 31.1 µg/mL (≈ 22.4 µM). For the same molecule, the Time [26] was 30 s, the Time [27] was 35 s and the Activity [2] was “Active”. The Time [28] was 60 s, the Drug uptake [29] was “Active” and the Drug excretion [30] was 2%. The selectivity ratio [31] was 9.5, the Ratio [32] was 10 and the Stability [33] was “Stable”. For the same molecule, the Drug uptake [34] was “Active”, the Stability [35] was “Stable” and the Activity [3] was “Active”. The Time [36] was less than 2 min, the EC50 [4] was 3.3 µg/mL (≈ 2.38 µM) and the Drug excretion [37] was 2%. It also gave a Selectivity Index [38] of 8, an alphat1/2 [39] of 3 min and a fraction unbound at 4 h, 10 µM [40] of 0.01. The Drug uptake [41] was 70%.

`CC(C)NC(=O)N[C@H](CNC(=O)N[C@@H](CCCCN)CNC(=O)N[C@H](CNC(=O)N[C@H](CCC(=O)N[C@@H](CCCCN)CNC(=O)N[C@H](CNC(=O)N[C@@H](CCCCN)CNC(=O)N[C@H](CCC(N)=O)C(C)C)Cc1c[nH]c2ccccc12)C(C)C)Cc1c[nH]c2ccccc12)C(C)C` gave a Time [42] of 75 s, an EC50 [21] of 8.5 µg/mL (≈ 6.13 µM) and an EC50 [1] of 7 µg/mL (≈ 5.05 µM). The Time [43] was 45 s, the Time [44] was 120 s and the EC50 [4] was 10 µg/mL (≈ 7.21 µM).
